Experimental data as given in ChEMBL document CHEMBL4513216, “Probing the Open Global Health Chemical Diversity Library for Multistage-Active Starting Points for Next-Generation Antimalarials” (ACS Infect Dis, 2020).

assay: Toxicity liver stage against HepG2, at 10uM; type: cell-based; set-up: test concentration 10 uM, cell line HepG2-A16-CD81EGFP; conditions: human, HepG2-A16-CD81EGFP cells; read-out: INHIBITION
How it was run: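 Uninfected HepG2-A16-CD81EGFP cells, 3 × 10^3 per well, 1536-well, plated on prespotted compound at 10 μM final, parasite-free screening media added to match infected plates; puromycin 10 μM positive, DMSO 0.5% negative; run in parallel with 48 h PbLuc assay at 37 °C, 5% CO2; viability by CellTiter-Glo luminescence, normalized to controls.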

Structure (SMILES)	cytotoxicity at 10 µM
CCS(=O)(=O)c1ccc2oc([C@H]3CCN(Cc4cccnc4)C3)nc2c1	19.7%
O=C1N(C2CCCCC2)C[C@H]2CN(C3CCC3)CCN12	6.44%
COC(=O)[C@@H]1Cc2ncn(C)c2CN1S(=O)(=O)c1cccs1	-6.25%
O=C(NCCC1=CCCCC1)c1[nH]nc2c1CCCC2	-80.4%
CCCN1CCc2nc(SCc3ccc(F)cc3)[nH]c(=O)c2C1	-3.37%
CC(C)N1C[C@@H](CO)[C@H](c2ccccc2)S1(=O)=O	-1.94%
CN(C)C(=O)NC1COC2(CCN(C(=O)c3ccc(Cl)cc3)CC2)C1 (stereo not given)	0.994%
Cn1cccc1C(=O)N1CCC2(CC1)CCN2S(C)(=O)=O	8.73%
CN(C)S(=O)(=O)NCC1OCCc2cn(CC3CCOCC3)nc21 (stereo not given)	7.4%
COCC1c2nnn(CC3CC3)c2CCN1C(=O)c1ccncn1 (stereo not given)	-132%
CC1=N[C@@]2(CC[C@@H]3CN(Cc4ccccc4F)C[C@@H]32)C(=O)N1C	3.76%
COCCN1CCC2(CCCN(C(=O)c3ccoc3C)C2)C1=O (stereo not given)	0.369%
c1ccc(N2CCOCC3(CCCN(c4nccs4)C3)C2)nc1 (stereo not given)	-104%
O=c1[nH]nc2nc(N3CCCC3)ccn12	-6.07%
O=C1CC(c2ccccc2C(F)(F)F)c2sc(N3CCOCC3)nc2N1 (stereo not given)	9.18%
CCNS(=O)(=O)c1cnccc1N1CCN(CCO)CC1	3.6%
O=c1c2cnc(N3CCCCC3)nc2ccn1-c1ccccc1	-10.1%
CN(C)S(=O)(=O)N1CC[C@@H]2CN(Cc3cnn(C)c3)C[C@@H]2C1	13.5%
Cc1nn(CC(=O)Nc2ccon2)cc1Br	4.95%
CCn1cc(Cl)c(C(=O)NCCCO)n1	6.42%
COCC(=O)Nc1nn(Cc2ccc(F)cc2)cc1Cl	7.19%
CCCn1c(SCC(N)=O)nnc1-c1csc2c1CCCC2	-1.42%
Cc1cc(C(=O)N2CCCC(c3nc(C)no3)C2)on1 (stereo not given)	6.93%

Structure (SMILES)	cytotoxicity at 10 µM
Cc1nn(C)c2c(N(C)Cc3ccco3)nc(C3CC3)nc12	1.58%
COCC(=O)NCCCn1ncc2c(C)cccc21	7.55%
CCn1ccc(NS(=O)(=O)c2cccc(COC)c2)n1	-5.41%
N#Cc1cn[nH]c1NCc1cc(I)cc(I)c1O	1.11%
CN1CCCC1c1ccnc2nccn12 (stereo not given)	6.84%
CCC(O)Cn1nc(-c2ccc(C(=O)O)cc2)cc1-c1cccc(F)c1 (stereo not given)	8.17%
CSc1nnc(C2CCN(C(=O)N3CCCC3)CC2)n1C(C)C	8.54%
CO[C@H]1CN(Cc2nc3ccccc3n2C)CC[C@@]12CCCO2	2.5%
O=C(Nc1cccnc1N1CCSCC1)c1cc2c(s1)CCCCC2	-3.25%
O=C(Nc1cccc(N2CCCC2)c1)N[C@H](CCO)c1ccccc1	-4.52%
CN(Cc1cccs1)Cc1nnsc1Cl	-5.65%
CS(=O)(=O)CCCNc1cccc(COC2CCCCC2)c1	9.5%
COc1cc(NCCNC(=O)c2cc[nH]c2C)cc(OC)c1	-4.33%
COc1ccccc1CNC(=O)C(C)N1CC(n2cc(C)cn2)C1 (stereo not given)	6.15%
Cc1ccc(NC(=O)N(C)C)c(C(=O)OCC(=O)NC2CCCC2)c1	-8.03%
COc1ccc(-c2cnc(CN(CC(N)=O)C3CCCC3)o2)cc1	-7.95%
Cc1nc2n(n1)CC(NCCc1cccs1)CC2 (stereo not given)	-9.77%
O=S(=O)(Cc1ccccc1F)N1CCCC1c1nnc2n1CCCCC2 (stereo not given)	7.17%
CCOC(=O)NC(CNC(=O)c1cn(C)cn1)CC(C)C (stereo not given)	-5.35%
CC(NC(=O)COc1ccccc1C(=O)O)c1ccc(F)cc1 (stereo not given)	-1.11%
CC1CCCN(C(=O)Nc2cccc(CN3CCOC3=O)c2)C1 (stereo not given)	18.3%
COCC(=O)NCCCn1nc2ccccn2c1=O	11.8%
NC(=O)c1ccc(CN2CCC(N3CCCCC3)CC2)cc1	-7.55%

Structure (SMILES)	cytotoxicity at 10 µM
[O-][S+](Cc1c(F)cccc1Cl)Cc1nnnn1C1CC1 (stereo not given)	0.0902%
Cc1ccc(C(=O)Nc2cccc3c2C(=O)NC3)c(C)n1	0.102%
CN(C)S(=O)(=O)c1cccc(NC(=O)Cc2ccon2)c1	9.48%
Cc1nc(CNCC(C)c2nc3ccccc3o2)cs1 (stereo not given)	14.5%
CC1(C)CCC(C(=O)N2CCCO2)c2ccccc21 (stereo not given)	-0.636%
CCOc1cc(C(=O)N2CC=C(c3ccc(O)cc3)CC2)ccn1	-4.89%
Cc1nc(C2CCCN(c3ncc(Br)cn3)C2)no1 (stereo not given)	-0.598%
Cc1oc(CN(C)C(=O)c2ccc(C(F)(F)F)cc2)cc1C(=O)O	9.08%
C[C@@H]1CN(C(=O)Nc2cccc(OC(F)F)c2)CC(C(N)=O)O1 (stereo not given in full)	5.52%
Cc1noc(C)c1Cc1nc(N(C)C)no1	9.21%
Cc1cc(C(=O)Nc2nnn[nH]2)ccc1I	-2.08%
CCC(Nc1nnnn1-c1ccccc1)C(=O)Nc1nc(C)cs1 (stereo not given)	-23%
CCC(Nc1nnnn1-c1ccccc1)C(=O)NCc1ccsc1 (stereo not given)	-3.56%
O=S(=O)(CCNCCn1cccn1)c1ccccc1	11.5%
CNC(=O)c1ccccc1NCc1ncnn1C	-0.393%
O=S(=O)(CCC1CCCO1)NCc1ncc(-c2ccccc2)o1 (stereo not given)	3.7%
CCS(=O)(=O)c1ccc2c(c1)N1CCS(=O)(=O)N=C1O2	10.3%
O=S(=O)(Nc1ccccn1)c1cc(Cl)cc2c1OCC2	0.38%
Cc1cccc(C(C)(C)CNC(=O)CN(C)c2cnccn2)c1	1.79%
CN1CC(C(=O)NCCc2ccc3c(c2)OCO3)CC1=O (stereo not given)	2.55%
CS(=O)(=O)CCCNC1(c2cccc(F)c2)CC1	-3.39%
CCCN(CCN(C)C)C(=O)Cc1cn2ccsc2n1	0.27%
CNS(=O)(=O)c1cccc(C(C)NCc2cccc(OC)c2)c1 (stereo not given)	-12.3%

Structure (SMILES)	cytotoxicity at 10 µM
Cc1nc(C)n(CC2CCCCN2CCCS(=O)(=O)N(C)C)n1 (stereo not given)	-18.5%
Cc1noc(C)c1CN1CCN(C(=O)Cn2cncn2)CC1	-3.52%
COC(=O)C(C)(C)NC(=O)C1CC(=O)N(C2CCCC2)C1 (stereo not given)	-10.3%
Cc1nc2c(c(=O)n1C)CCN(Cc1cc3cc[nH]c3cn1)CC2	-9.56%
CC(=O)c1cccc(CN2CCCC23CCN(c2ccccn2)CC3)c1	-15.4%
Cc1noc(CN(C)Cc2cnc(N3CCOCC3)nc2)n1	-14%
CCCC1COCCN1Cc1ccc(C(=O)O)cc1 (stereo not given)	-139%
N#Cc1ccnc(NCc2cc3n(n2)CCCN(C(=O)C2CCC2)C3)c1	-135%
C[C@@H]1CN(Cc2cccnc2)C[C@]1(C)O	-6.1%
COCCCN(C)C(=O)Cn1cccc(OC)c1=O	7.52%
CCn1nc(C)c(C(=O)N2C[C@@H](CN(C)CCOC)[C@@H](CO)C2)c1C	1.35%
Cc1cc(OCC(O)c2nc3c([nH]2)CC(C)(C)CNC3=O)ccc1Cl (stereo not given)	-1.57%
CC(=O)NCc1nc(Cc2cccc(Cl)c2)nn1C1CCN(C)CC1	-1.12%
Cc1c[nH]c(CN2CCOC(c3ccc(Cl)c(Cl)c3)C2)c(C)c1=O (stereo not given)	17.7%
CN(Cc1ccno1)c1nc(C2CCCC2)nc2c1cnn2C	7.27%
NC1(C(=O)NCCC2CN(Cc3ccco3)CCO2)CCCC1 (stereo not given)	-1.03%
CN(C)C(=O)C1CCCN1C(=O)c1ccc(Cn2ccnc2)o1 (stereo not given)	-0.304%
CC(C)(C)n1ccc(C(=O)N2CCCC(c3ncc[nH]3)C2)c1 (stereo not given)	2.96%
Cc1ccc2nc(CN3CCCC3c3cccnc3)cc(O)c2c1 (stereo not given)	3.16%
CS(=O)(=O)NCc1cc2n(n1)CCCN(Cc1nc3ccccc3[nH]1)C2	-4.55%
CN(C)S(=O)(=O)N1CCN(C(=O)c2ccc3ccn(C)c3c2)CC1	-7.56%
CC(C)C(=O)NCC(=O)N(C)C1CCCN(CCc2ccccc2)C1 (stereo not given)	-16.9%
Cc1cc(C2CCCN2Cc2ccn(C)c(=O)c2)on1 (stereo not given)	-6.04%

Structure (SMILES)	cytotoxicity at 10 µM
Cc1nc(CN2CCCC(NCc3ccsc3)C2)no1 (stereo not given)	0.504%
c1ccc(CCN2CCN(c3ccc4nncn4n3)CC2)nc1	-7.93%
CC(Cn1cccn1)NC(=O)Nc1nccs1 (stereo not given)	-9.55%
Cc1ncc2c(n1)CCN(C(=O)Cc1c(C)noc1C)C2	-8.55%
O=C(CN1CCCC1Cn1cncn1)NCCOc1cccc(F)c1 (stereo not given)	-3.24%
COc1c(CNCCNC(=O)c2ccco2)c(C)nn1C	-5.92%
O=C1NCCN1C1CCCN(Cc2nnc(-c3ccc(F)cc3)o2)C1 (stereo not given)	-7.69%
CN1CCCC1CNC(=O)CCCOc1ccc(F)cc1 (stereo not given)	-7.67%
COC(=O)CN(C)C1CCc2ccccc21 (stereo not given)	-7.59%
CC(=O)N1CCN(C(=O)CCOc2ccc(C(C)C)cc2)CC1	-6.51%
CCc1nc(C2CCCN(C(=O)CCn3ccccc3=O)C2)no1 (stereo not given)	-12.3%
CCc1nccn1C1CCCN(C(=O)c2csc(NC(C)=O)n2)C1 (stereo not given)	-13%
COc1ccc(CNC2CCC3(CCC(=O)N3)CC2)cc1 (stereo not given)	3.59%
COc1ccc(C(=O)CN(C2=NCCCCC2)c2ccccc2)cc1	9.62%
CCOCC1CN(CCOc2ccc(Cl)cc2)Cc2c1cnn2C (stereo not given)	-109%
Cn1cc(CN2CCC3(CCC(C(=O)NCC4CC4)C3)CC2)cn1 (stereo not given)	3.47%
Cn1nc(Cn2cccn2)c2c1CN(Cc1ccoc1)C2	-3.77%
CCn1ccnc1CN1CCNCC1C (stereo not given)	-3.03%
CN(C)c1ncnc2c1CCN(CC1CCOC1)CC2 (stereo not given)	0.745%
CCN(CC)[C@@H]1CN(Cc2nccn2C)[C@@H]2CCCO[C@H]12	4.92%
Cc1cccnc1N1CC2(CCN(Cc3cnn(C)c3)C2)C1	-5.99%
c1ccc(CN2CCc3ncnc(-c4ccsc4)c3CC2)nc1	3.91%
Cn1cnc2c1C(COCc1cccnc1)N(Cc1nccs1)CC2 (stereo not given)	10.5%
